The results in this text go back to ChEMBL document CHEMBL4680104, “Structure-Based Optimization of Small-Molecule Inhibitors for the β-Catenin/B-Cell Lymphoma 9 Protein-Protein Interaction” (J Med Chem, 2018).

The test system of one data set is A549. Put plainly: Cytotoxicity in human A549 cells assessed as reduction in cell viability incubated for 72 hrs by MTS assay. The class given is functional, cell-based. To be noted: A549, 72 h. In outline: (§1)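 Cells seeded at 5 × 10^3 cells/well, kept overnight at 37 °C, then exposed to inhibitors at various concentrations for 72 h. Viability read with a freshly mixed PMS (0.92 mg/mL) : MTS (2 mg/mL) reagent at 1:19, incubated 3 h at 37 °C, A490 measured. […] Triplicate; mean ± SD.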
In general terms: Tetrazolium dyes change colour on reduction, which living cells bring about.

The target of data set [1] is T1, beta-catenin-B-cell lymphoma 9 protein complex (Homo sapiens) (UniProt P35222+O00512). Put plainly: Inhibition of protein interaction between beta-catenin (unknown origin)/BCL9 in HEK293 cells transfected with beta-catenin assessed as reduction in Wnt/beta-catenin transactivation incubated for 24 hrs by Wnt-responsive FOP-Flash luciferase reporter assay. Type of data set: cell-based. Put shortly: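 HEK293 cells were cotransfected using FuGENE6 with 45 ng TOPFlash or FOPFlash reporter, 135 ng pcDNA3.1-β-catenin and 20 ng pCMV-RL normalization reporter. After 24 h in DMEM with 10% FBS at 37 °C, inhibitors or DMSO were added for 24 h. Reporter activity was read with a dual luciferase system, normalized, and compared with DMSO-treated cells. Triplicate.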

A further data set has as its system HCT-116. Put plainly: Cytotoxicity in human HCT-116 cells assessed as reduction in cell viability incubated for 72 hrs by MTS assay. The class given is functional, cell-based. The following applies: HCT-116, 72 h. In outline: as §1
For data set [2], the target named is T1, beta-catenin-B-cell lymphoma 9 protein complex (Homo sapiens). Put plainly: Inhibition of protein interaction between beta-catenin (unknown origin)/BCL9 in human HEK293 cells transfected with beta-catenin assessed as reduction in Wnt/beta-catenin transactivation incubated for 24 hrs by Wnt-responsive FOP-Flash luciferase reporter assay.
The subject of another data set is MDA-MB-231. Briefly: Cytotoxicity in human MDA-MB-231 cells assessed as reduction in cell viability incubated for 72 hrs by MTS assay. To be noted: MDA-MB-231, 72 h. The class given is functional, cell-based. In outline:
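Triple-negative breast cancer line seeded at 5 × 10^3 cells/well, held overnight at 37 °C, then exposed to inhibitor over a concentration range for 72 h. Viability read out with a fresh 1:19 mix of PMS (0.92 mg/mL) and MTS (2 mg/mL), incubated 3 h at 37 °C, A490 measured.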

For another data set, the system named is SW480. Briefly: Cytotoxic activity in human SW480 cells at 50 to 100 uM incubated for 4 hrs by LDH release assay. The class given is cell-based. The following applies: sw480, 4 h, dose 50-100 µM. Put shortly:
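SW480 cells were seeded at 2 × 10^4 cells/well and kept overnight at 37 °C. They were then exposed to a range of inhibitor concentrations for 4 h. LDH in the culture supernatant was measured with a diagnostic kit by absorbance at 490 nm. Percent cytotoxicity was calculated from experimental release against maximum release, with background subtracted. Run in triplicate.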

For orientation: IC50 means the point on the concentration scale where inhibition reaches its midpoint.

SMILES strings stand for the structures. Activity calls are given as the source filed them. No cut-off for these calls is given here.

Turning to `Cl.Cl.O=C(Nc1ccc(O[C@H]2CCNC2)c(-c2ccc(F)cc2)c1)c1ccc(O[C@H]2CCNC2)c(-c2ccc3cc(F)ccc3c2)c1`, the IC50 with A549 amounted to 3.7 µM; in the data set with HCT-116, 5.6 µM; in the data set with MDA-MB-231, 2.1 µM. For the same compound, the inhibition result in data set [1] and in data set [2] was “Active” each time. Moreover, the Activity result with SW480 was “Toxic”.
For the compound `Cc1cc(F)ccc1-c1cc(NC(=O)c2ccc(O[C@H]3CCNC3)c(-c3ccc(F)c(F)c3)c2)ccc1O[C@H]1CCNC1.Cl.Cl`, the IC50 with A549 stood at 10 µM; with HCT-116, 5.6 µM; with MDA-MB-231 it was 4.1 µM. The inhibition entry in data set [1] and in data set [2] was “Active” in each case. In addition, the Activity entry in the data set with SW480 is “Toxic”.
Take `Cl.Cl.O=C(Nc1ccc(O[C@H]2CCNC2)c(-c2ccc(F)cc2)c1)c1ccc(O[C@H]2CCNC2)c(C2CCC(C(F)(F)F)CC2)c1` (stereo partly drawn): the concentration for half-maximal inhibition (IC50) in the data set on A549 came out at 4.8 µM; with HCT-116, 5.6 µM; with MDA-MB-231, 2.3 µM. For the same compound, the inhibition entry in data set [1] and in data set [2] was “Active” each time. Besides, in the data set with SW480, the Activity result is recorded as “Toxic”.
For the compound `Cl.Cl.O=C(Nc1ccc(O[C@@H]2CCNC2)c(-c2cccc(-c3nn[nH]n3)c2)c1)c1ccc(O[C@H]2CCNC2)c(-c2ccc(F)c(F)c2)c1`, the half-inhibitory concentration (IC50) in the data set with A549 is more than 400 µM; in the data set on HCT-116, 55 µM; in the data set with MDA-MB-231, 73 µM. For the same compound, the inhibition result in data set [1] and in data set [2] was “inactive” in each case.
Consider `Cl.Cl.O=C(Nc1ccc(O[C@H]2CCNC2)c(-c2ccc(F)cc2)c1)c1ccc(O[C@H]2CCNC2)c(-c2ccc3ccsc3c2)c1`, for which the half-maximal inhibitory concentration (IC50) was found to be 9.4 µM with A549, 7.5 µM in the data set with HCT-116 and 2.8 µM in the data set with MDA-MB-231. For the same compound, the inhibition entry in data set [1] and in data set [2] was “Active” in each case. Further, the Activity entry in the data set with SW480 is reported as “Toxic”.
With `Cl.Cl.O=C(Nc1ccc(O[C@H]2CCNC2)c(-c2ccc(F)cc2)c1)c1cnc(O[C@H]2CCNC2)c(-c2ccc(F)c(F)c2)c1`, the figures for the IC50 in the data set with A549, in the data set on HCT-116 and in the data set with MDA-MB-231 were 26 µM, 8.7 µM and 3.6 µM, respectively. Also, the inhibition result in data set [1] and in data set [2] was “Active” in each case. In addition, the Activity result with SW480 is “Toxic”.
As for `Cl.Cl.O=C(Nc1ccc(O[C@H]2CCNC2)c(-c2ccc(F)cc2)c1)c1ccc(O[C@H]2CCNC2)c(-c2ccc(F)c(F)c2)c1`, the inhibition result in data set [1] and in data set [2] was “Active” throughout. In the data set with SW480, the Activity result was “Toxic”.
